{"data": "Measured values gathered from unrelated publications", "target": "Phosphorylase b kinase gamma catalytic chain, liver/testis isoform (PHKG2, Homo sapiens, UniProt P15735)", "Residues used in one study (P15735 1-406)": "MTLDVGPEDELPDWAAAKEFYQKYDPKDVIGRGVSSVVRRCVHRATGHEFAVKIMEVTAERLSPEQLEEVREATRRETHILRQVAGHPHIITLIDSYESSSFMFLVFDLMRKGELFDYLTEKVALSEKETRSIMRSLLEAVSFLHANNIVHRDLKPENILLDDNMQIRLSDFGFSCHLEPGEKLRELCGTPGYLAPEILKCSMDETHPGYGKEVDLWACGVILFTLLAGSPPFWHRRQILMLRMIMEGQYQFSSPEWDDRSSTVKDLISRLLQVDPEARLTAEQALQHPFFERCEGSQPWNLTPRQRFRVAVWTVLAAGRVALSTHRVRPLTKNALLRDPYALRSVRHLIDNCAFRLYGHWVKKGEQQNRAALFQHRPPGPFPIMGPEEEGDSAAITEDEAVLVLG", "note": "Protocols differ between the studies behind these lines."}
{"Structure (SMILES)": "COc1cnc(Nc2cccc(S(N)(=O)=O)c2)nc1N1CCN(c2ccccc2)CC1", "assay": "binding, competition with immobilised ligand", "setting": "1 µM", "remaining binding [%]": 82}
{"Structure (SMILES)": "Cc1c[nH]c2nccc(Oc3c(F)cc(Nc4cc(Cl)nc(N)n4)cc3F)c12", "assay": "cell-free assay, competition with immobilised ligand", "setting": "0.1 µM", "remaining binding [%]": 89}
{"Structure (SMILES)": "Cc1cnn2ncc(-c3ccnc(N(C)C)n3)c2c1", "assay": "binding", "setting": "1 µM", "remaining binding [%]": 95}
{"Structure (SMILES)": "c1cncc(-c2cccc(Nc3nccc(NC4CCCCC4)n3)c2)c1", "assay": "binding, competition with immobilised ligand", "setting": "10 µM", "remaining binding [%]": 71}
{"Structure (SMILES)": "CNC(=O)[C@@H]1CC[C@@H](n2c(-c3ccc4cnccc4c3)nc3ccc(C(=O)NCc4cccc(C(N)=O)c4)cc32)C1", "assay": "binding, competition with immobilised ligand", "setting": "1 µM", "remaining binding [%]": 99}
{"Structure (SMILES)": "CN(CCCC(F)(F)F)c1nccc(-c2cnn3ncccc23)n1", "assay": "binding", "setting": "1 µM", "remaining binding [%]": 100}
{"Structure (SMILES)": "O=C(NCCCN1CCOCC1)c1ccc(Nc2nccc(-c3cc4ccccc4s3)n2)cc1", "assay": "binding, competition with immobilised ligand", "setting": "1 µM", "remaining binding [%]": 33}
{"Structure (SMILES)": "CN(C)c1nccc(-c2cnn3ncccc23)n1", "assay": "binding", "setting": "1 µM", "remaining binding [%]": 86}
{"Structure (SMILES)": "CCN1CCN(Cc2ccc(C(=O)Nc3ccc(C)c(Oc4ccc5c(c4)CC(=O)N5)c3)cc2C(F)(F)F)CC1", "assay": "binding, competition with immobilised ligand", "setting": "1 µM", "remaining binding [%]": 100}
{"Structure (SMILES)": "Cc1cc(-n2nc(Cc3cc(F)cc(C(F)(F)F)c3)nc2C)ccc1C(N)=O", "assay": "cell-free assay, competition with immobilised ligand", "setting": "1 µM", "remaining binding [%]": 100}
{"Structure (SMILES)": "CN(c1nccc(-c2cnn3ncccc23)n1)C1CC1", "assay": "binding", "setting": "1 µM", "remaining binding [%]": 81}
{"Structure (SMILES)": "O=C(c1ccc(Nc2nccc(-c3cc4ccccc4s3)n2)cc1)N1CCC(N2CCCC2)CC1", "assay": "binding, competition with immobilised ligand", "setting": "1 µM", "remaining binding [%]": 64}
{"Structure (SMILES)": "O=C(Nc1c[nH]nc1C(=O)NC1CCNCC1)c1cc(F)cc(F)c1", "assay": "binding, competition with immobilised ligand", "setting": "1 µM", "remaining binding [%]": 100}
{"Structure (SMILES)": "O=C(Nc1ccc(Oc2ccc(F)cc2)cc1)N1CCc2ncccc2[C@H]1c1ccc(F)cc1", "assay": "cell-free assay, competition with immobilised ligand", "setting": "1 µM", "remaining binding [%]": 100}
{"Structure (SMILES)": "C=CC(=O)N1CCC(C(=O)NCC(=O)N2CCN(c3nc(-c4cnc(N)nc4C(F)F)nc(N4CCOCC4)n3)CC2)CC1", "assay": "binding, competition with immobilised ligand", "setting": "1 µM", "remaining binding [%]": 89}
{"Structure (SMILES)": "CS(=O)(=O)N1CCCC(NC(=O)[C@H](CCC2CCCCC2)NC(=O)c2ccc(CNC(=O)c3cnc4ccccn34)cc2)C1 (stereo partly drawn)", "assay": "cell-free assay, competition with immobilised ligand", "setting": "0.1 µM", "remaining binding [%]": 100}
{"Structure (SMILES)": "N[C@@H]1CCN(c2nccc(-c3cnn4ncccc34)n2)C1", "assay": "binding", "setting": "1 µM", "remaining binding [%]": 84}
{"Structure (SMILES)": "O=C(N1CCS(=O)(=O)CC1)N1C[C@H](c2ccc(OC(F)(F)F)cc2)C[C@H](c2nc(C3CC3)no2)C1", "assay": "cell-free assay, competition with immobilised ligand", "setting": "1 µM", "remaining binding [%]": 100}
{"Structure (SMILES)": "C[C@@H]1CCN(c2nccc(-c3cnn4ncccc34)n2)C1", "assay": "binding", "setting": "1 µM", "remaining binding [%]": 72}
{"Structure (SMILES)": "O=C(c1ccc(Nc2ncc(Cl)c(-c3ccc(Cl)s3)n2)cc1)N1CCC(N2CCCC2)CC1", "assay": "binding, competition with immobilised ligand", "setting": "1 µM", "remaining binding [%]": 66}
{"Structure (SMILES)": "C[C@@H]1CN(c2cc(-c3n[nH]c4ccc(OC5(C)CC5)cc34)ncn2)C[C@H](C)O1", "assay": "cell-free assay, competition with immobilised ligand", "setting": "0.1 µM", "remaining binding [%]": 91}
